From ChEMBL document CHEMBL4330094, “Potent Metabolic Sialylation Inhibitors Based on C-5-Modified Fluorinated Sialic Acids” (J Med Chem, 2019)
Calls of active or inactive are those of the source. The rule behind the calls is not given here.

System: B16-F10
Assay: Effect on total cell surface glycosylation in mouse B16F10 cells assessed as inhibition of biotinylated GSL1-lectin binding at 102.4 uM after 3 days by flow cytometry
Type: cell-based
Conditions: b16-f10, 72 h
Outline: (§1)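 B16-F10 cells were exposed 3 days to 102.4 µM compound or DMSO. Staining used biotinylated lectins (AAL 5, PNA 5, GSL-I 1, LCA 1, PHA-L 1, PSA 1, SJA 1, WGA 1 µg/ml) in carbo-free blocking buffer with 1 mM CaCl and 1 mM MgCl for 45-60 min at 4 °C, then streptavidin-PE for 20 min at 4 °C. Flow cytometry read-out was MFI, mean ± SEM from two independent experiments.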

Compound | Activity
CCOC(=O)N[C@H]1[C@H]([C@H](OC(C)=O)[C@@H](COC(C)=O)OC(C)=O)OC(OC(C)=O)(C(=O)OC)[C@H](F)[C@@H]1OC(C)=O (stereo partly specified) | Non-Toxic

System: B16-F10
Assay: Effect on total cell surface glycosylation in mouse B16F10 cells assessed as inhibition of biotinylated PSA-lectin binding at 102.4 uM after 3 days by flow cytometry
Type: cell-based
Conditions: b16-f10, 72 h
Outline: as §1

Compound | Activity
CCOC(=O)N[C@H]1[C@H]([C@H](OC(C)=O)[C@@H](COC(C)=O)OC(C)=O)OC(OC(C)=O)(C(=O)OC)[C@H](F)[C@@H]1OC(C)=O (stereo partly specified) | Non-Toxic

System: B16-F10
Assay: Effect on total cell surface glycosylation in mouse B16F10 cells assessed as inhibition of biotinylated SJA-lectin binding at 102.4 uM after 3 days by flow cytometry
Type: cell-based
Conditions: b16-f10, 72 h
Outline: as §1

Compound | Activity
CCOC(=O)N[C@H]1[C@H]([C@H](OC(C)=O)[C@@H](COC(C)=O)OC(C)=O)OC(OC(C)=O)(C(=O)OC)[C@H](F)[C@@H]1OC(C)=O (stereo partly specified) | Non-Toxic

System: B16-F10
Assay: Relative inhibitory potency, ratio of SiaFAc to compound EC50 for inhibition of sialyltransferase in mouse B16-F10 cells
Type: cell-based
Conditions: not given

Compound | Ratio EC50
CCOC(=O)N[C@H]1[C@H]([C@H](OC(C)=O)[C@@H](COC(C)=O)OC(C)=O)OC(OC(C)=O)(C(=O)OC)[C@H](F)[C@@H]1OC(C)=O (stereo partly specified) | 15

System: B16-F10
Assay: Effect on total cell surface glycosylation in mouse B16F10 cells assessed as inhibition of biotinylated PHA-L lectin binding at 102.4 uM after 3 days by flow cytometry
Type: cell-based
Conditions: b16-f10, 72 h
Outline: as §1

Compound | Activity
CCOC(=O)N[C@H]1[C@H]([C@H](OC(C)=O)[C@@H](COC(C)=O)OC(C)=O)OC(OC(C)=O)(C(=O)OC)[C@H](F)[C@@H]1OC(C)=O (stereo partly specified) | Non-Toxic

System: not listed separately
Assay: Inhibition of sialyltransferase in mouse B16F10 cells assessed as decrease in lectin binding after 3 days by biotinylated MAL2 lectin and streptavidin-PE based flow cytometry
Type: cell-based
Conditions: not given
Outline: (§2)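 Each cell line was incubated 3 days with increasing compound concentrations or equivalent DMSO. Cells were stained with biotinylated MALII (5 µg/ml) in carbo-free blocking buffer with 1 mM CaCl/MgCl for 45-60 min at 4 °C, washed in PBS/1% BSA/0.02% azide, then stained with streptavidin-PE for 20 min at 4 °C. For flow cytometry, MFI was normalized to control as % lectin binding.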

EC50 [µM] | Compound
1.78 | CCOC(=O)N[C@H]1[C@H]([C@H](OC(C)=O)[C@@H](COC(C)=O)OC(C)=O)OC(OC(C)=O)(C(=O)OC)[C@H](F)[C@@H]1OC(C)=O (stereo partly specified)

System: not listed separately
Assay: Inhibition of sialyltransferase in HEK293 cells assessed as decrease in lectin binding after 3 days by biotinylated MAL2 lectin and streptavidin-PE based flow cytometry
Type: cell-based, Homo sapiens
Conditions: not given
Outline: as §2

EC50 [µM] | Compound
2.02 | CCOC(=O)N[C@H]1[C@H]([C@H](OC(C)=O)[C@@H](COC(C)=O)OC(C)=O)OC(OC(C)=O)(C(=O)OC)[C@H](F)[C@@H]1OC(C)=O (stereo partly specified)

System: B16-F10
Assay: Effect on total cell surface glycosylation in mouse B16F10 cells assessed as inhibition of biotinylated WGA-lectin binding at 102.4 uM after 3 days by flow cytometry
Type: cell-based
Conditions: b16-f10, 72 h
Outline: as §1

Compound | Activity
CCOC(=O)N[C@H]1[C@H]([C@H](OC(C)=O)[C@@H](COC(C)=O)OC(C)=O)OC(OC(C)=O)(C(=O)OC)[C@H](F)[C@@H]1OC(C)=O (stereo partly specified) | Non-Toxic

System: not listed separately
Assay: Inhibition of sialyltransferase in human HeLa cells assessed as decrease in lectin binding after 3 days by biotinylated MAL2 lectin and streptavidin-PE based flow cytometry
Type: cell-based
Conditions: not given
Outline: as §2

EC50 [µM] | Compound
2.02 | CCOC(=O)N[C@H]1[C@H]([C@H](OC(C)=O)[C@@H](COC(C)=O)OC(C)=O)OC(OC(C)=O)(C(=O)OC)[C@H](F)[C@@H]1OC(C)=O (stereo partly specified)

System: not listed separately
Assay: Inhibition of sialyltransferase in mouse 9464D cells assessed as decrease in lectin binding after 3 days by biotinylated MAL2 lectin and streptavidin-PE based flow cytometry
Type: cell-based
Conditions: not given
Outline: as §2

EC50 [µM] | Compound
8.91 | CCOC(=O)N[C@H]1[C@H]([C@H](OC(C)=O)[C@@H](COC(C)=O)OC(C)=O)OC(OC(C)=O)(C(=O)OC)[C@H](F)[C@@H]1OC(C)=O (stereo partly specified)

System: B16-F10
Assay: Effect on total cell surface glycosylation in mouse B16F10 cells assessed as inhibition of biotinylated AAL-lectin binding at 102.4 uM after 3 days by flow cytometry
Type: cell-based
Conditions: b16-f10, 72 h
Outline: as §1

Compound | Activity
CCOC(=O)N[C@H]1[C@H]([C@H](OC(C)=O)[C@@H](COC(C)=O)OC(C)=O)OC(OC(C)=O)(C(=O)OC)[C@H](F)[C@@H]1OC(C)=O (stereo partly specified) | Non-Toxic

System: B16-F10
Assay: Effect on total cell surface glycosylation in mouse B16F10 cells assessed as inhibition of biotinylated LCA-lectin binding at 102.4 uM after 3 days by flow cytometry
Type: cell-based
Conditions: b16-f10, 72 h
Outline: as §1

Compound | Activity
CCOC(=O)N[C@H]1[C@H]([C@H](OC(C)=O)[C@@H](COC(C)=O)OC(C)=O)OC(OC(C)=O)(C(=O)OC)[C@H](F)[C@@H]1OC(C)=O (stereo partly specified) | Non-Toxic

System: B16-F10
Assay: Effect on total cell surface glycosylation in mouse B16F10 cells assessed as inhibition of biotinylated PNA lectin binding at 102.4 uM after 3 days by flow cytometry
Type: cell-based
Conditions: b16-f10, 72 h
Outline: as §1

Compound | Activity
CCOC(=O)N[C@H]1[C@H]([C@H](OC(C)=O)[C@@H](COC(C)=O)OC(C)=O)OC(OC(C)=O)(C(=O)OC)[C@H](F)[C@@H]1OC(C)=O (stereo partly specified) | Non-Toxic

System: B16-F10
Assay: Cytotoxicity against mouse B16F10 cells assessed as reduction in metabolic activity at <51.2 uM after 3 days by MTT assay
Type: ADME, cell-based
Conditions: b16-f10, 72 h

Compound | Activity
CCOC(=O)N[C@H]1[C@H]([C@H](OC(C)=O)[C@@H](COC(C)=O)OC(C)=O)OC(OC(C)=O)(C(=O)OC)[C@H](F)[C@@H]1OC(C)=O (stereo partly specified) | Non-Toxic

System: B16-F10
Assay: Inhibition of sialyltransferase in mouse B16-F10 cells assessed as recovery time for sialylation at 25.6 uM pretreated for 3 days followed by washing and re-seeding and measured after 6 days by biotinylated MAL2 lectin-based flow cytometry
Type: cell-based
Conditions: not given
Outline: (§3)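 B16-F10 cells were pretreated 3 days with 25.6 or 51.2 µM compound or DMSO, washed, reseeded, and sampled daily for 6 days. They were stained with biotinylated MALII (5 µg/ml, 45-60 min, 4 °C) plus streptavidin-PE. Flow cytometry MFI was normalized to control as % lectin binding.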

Compound | sialylation recovery time
CCOC(=O)N[C@H]1[C@H]([C@H](OC(C)=O)[C@@H](COC(C)=O)OC(C)=O)OC(OC(C)=O)(C(=O)OC)[C@H](F)[C@@H]1OC(C)=O (stereo partly specified) | Active

System: B16-F10
Assay: Inhibition of sialyltransferase in mouse B16-F10 cells assessed as recovery time for sialylation at 51.2 uM pretreated for 3 days followed by washing and re-seeding and measured after 6 days by biotinylated MAL2 lectin-based flow cytometry
Type: cell-based
Conditions: not given
Outline: as §3

Compound | TIME [h]
CCOC(=O)N[C@H]1[C@H]([C@H](OC(C)=O)[C@@H](COC(C)=O)OC(C)=O)OC(OC(C)=O)(C(=O)OC)[C@H](F)[C@@H]1OC(C)=O (stereo partly specified) | 120 to 144

System: B16-F10
Assay: Cytotoxicity against mouse B16F10 cells assessed as reduction in metabolic activity at 204.8 uM after 3 days by MTT assay
Type: ADME, cell-based
Conditions: b16-f10, 72 h

Compound | Activity
CCOC(=O)N[C@H]1[C@H]([C@H](OC(C)=O)[C@@H](COC(C)=O)OC(C)=O)OC(OC(C)=O)(C(=O)OC)[C@H](F)[C@@H]1OC(C)=O (stereo partly specified) | Non-Toxic

System: not listed separately
Assay: Inhibition of sialyltransferase in mouse EL4 cells assessed as decrease in lectin binding after 3 days by biotinylated MAL2 lectin and streptavidin-PE based flow cytometry
Type: cell-based
Conditions: not given
Outline: as §2

EC50 [µM] | Compound
42 | CCOC(=O)N[C@H]1[C@H]([C@H](OC(C)=O)[C@@H](COC(C)=O)OC(C)=O)OC(OC(C)=O)(C(=O)OC)[C@H](F)[C@@H]1OC(C)=O (stereo partly specified)

Target: N-acylneuraminate cytidylyltransferase (Mus musculus, UniProt Q99KK2)
Assay: Prodrug activation in mouse B16F10 cells assessed as CMAS-mediated CMP-SiaFR levels at 51.2 uM after 1 to 24 hrs using fluorinated compounds by reverse-phase ion pairing chromatography/triple quadrupole mass spectrometric analysis
Type: cell-based
Conditions: not given
Outline: (§4)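 B16-F10 cells were incubated 1, 2, 4, 8 or 24 h with 51.2 µM fluorinated analogue or DMSO. Cells were washed with ammonium carbonate buffer (pH 7.4) and snap-frozen in liquid nitrogen. Extraction was twice for 3 min with cold 40% acetonitrile/40% methanol/20% water, followed by centrifugation for 3 min and vacuum drying.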

Sequence of N-acylneuraminate cytidylyltransferase (Q99KK2 whole entry): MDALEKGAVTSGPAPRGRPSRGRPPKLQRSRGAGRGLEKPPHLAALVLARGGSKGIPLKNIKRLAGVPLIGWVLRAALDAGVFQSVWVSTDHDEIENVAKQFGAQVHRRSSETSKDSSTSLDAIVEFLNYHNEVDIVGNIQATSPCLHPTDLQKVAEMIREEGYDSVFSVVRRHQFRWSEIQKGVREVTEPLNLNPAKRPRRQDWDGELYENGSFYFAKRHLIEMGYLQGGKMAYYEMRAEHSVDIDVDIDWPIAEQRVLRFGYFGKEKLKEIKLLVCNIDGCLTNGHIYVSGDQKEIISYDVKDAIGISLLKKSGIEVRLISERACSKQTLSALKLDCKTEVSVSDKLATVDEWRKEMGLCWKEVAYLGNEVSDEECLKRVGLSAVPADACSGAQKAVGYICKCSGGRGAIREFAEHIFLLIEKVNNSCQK

Drug metabolism | Compound
Metabolite_Detected | CCOC(=O)N[C@H]1[C@H]([C@H](OC(C)=O)[C@@H](COC(C)=O)OC(C)=O)OC(OC(C)=O)(C(=O)OC)[C@H](F)[C@@H]1OC(C)=O (stereo partly specified)

System: not listed separately
Assay: Inhibition of sialyltransferase in human THP1 cells assessed as decrease in lectin binding after 3 days by biotinylated MAL2 lectin and streptavidin-PE based flow cytometry
Type: cell-based
Conditions: not given
Outline: as §2

EC50 [µM] | Compound
0.45 | CCOC(=O)N[C@H]1[C@H]([C@H](OC(C)=O)[C@@H](COC(C)=O)OC(C)=O)OC(OC(C)=O)(C(=O)OC)[C@H](F)[C@@H]1OC(C)=O (stereo partly specified)

System: B16-F10
Assay: Inhibition of sialyltransferase in mouse B16-F10 cells assessed as reduction in CMP-Sia pool at 51.2 uM after 1 to 24 hrs using fluorinated compounds by reverse-phase ion pairing chromatography/triple quadrupole mass spectrometric analysis
Type: cell-based
Conditions: not given
Outline: as §4

Compound | inhibition
CCOC(=O)N[C@H]1[C@H]([C@H](OC(C)=O)[C@@H](COC(C)=O)OC(C)=O)OC(OC(C)=O)(C(=O)OC)[C@H](F)[C@@H]1OC(C)=O (stereo partly specified) | Active
